Screens: PubChem BioAssay, Johns Hopkins Ion Channel Center
MrgX1 ag = activates human MrgX1 receptor signaling; 310,000 tested, 0.44% active; B-score at 10 µM; MrgX1-HEK293 cells, Fluo-4 calcium fluorescence, agonist mode; stronger effect = higher value; AID 588627; Q96LB2;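 active = calcium response B-score plate-corrected fluorescence ratio at least 3 library SD, with starting fluorescence B-score inside 5 SD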
Target sequence (Q96LB2 whole entry, looked up): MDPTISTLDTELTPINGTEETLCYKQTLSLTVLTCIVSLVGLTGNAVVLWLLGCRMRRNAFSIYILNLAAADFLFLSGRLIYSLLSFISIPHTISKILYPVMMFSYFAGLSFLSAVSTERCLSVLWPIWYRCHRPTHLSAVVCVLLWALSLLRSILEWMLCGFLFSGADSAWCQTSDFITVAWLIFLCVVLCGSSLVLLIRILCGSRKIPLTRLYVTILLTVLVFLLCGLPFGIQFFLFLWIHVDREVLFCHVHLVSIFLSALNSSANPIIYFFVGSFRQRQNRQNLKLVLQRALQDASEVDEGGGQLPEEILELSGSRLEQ
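Material: MrgX1-expressing HEK293 cells / Dosing: compound as first of three additions / Incubation: overnight seeding, then 1 h dark dye loading / Signal: Fluo-4 NW calcium fluorescence / Evaluation: B-scored fluorescence response ratio / Benchmarks: positive and negative control wells on each plate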
MrgX1 antagonist = antagonists of human MrgX1 receptor. B-score at 10 µM. MRGX1-HEK293 calcium flux, Fluo-4, BAM8-22 antagonism; stronger effect = lower value. 310,000 tested, 1.3% active. Q96LB2;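 active = calcium-response B-score plate-corrected more than 3 library SD below zero, starting fluorescence within 5 deviations, no agonist response on first addition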;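 also: peak minus trough fluorescence over baseline after final BAM8-22 challenge near maximal dose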
RGS4 pot = RGS4 potentiation or activation; B-score at 10 µM; AID 463111; 310,000 tested, 0.92% active; HEK293 M3R/inducible RGS4, carbachol calcium flux Fluo4; stronger effect = lower value;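 active = B-score of the integrated calcium signal more than 4 SD below the library mean, with starting fluorescence not abnormally high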;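 also: negative B-score means reduced calcium response which marks RGS4 activation or potentiation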
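Reagent: ECmax carbachol challenge; Test system: M3R-expressing HEK293 line, RGS4 induced by doxycycline; Schedule: overnight RGS4 induction, 30 min dye load 37 °C, 20 min compound RT; Detection: calcium dye Fluo4 fluorescence; Read-out: Agonist-evoked peak-minus-minimum fluorescence over baseline, integrated ratio, B score.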
RGS4 inh = inhibitors of human RGS4; P49798; AID 463165; HEK293 M3R/RGS4 inducible, Fluo-4 calcium flux; stronger effect = higher value; triggered by carbachol at its EC20; 310,000 tested, 0.45% active; B-score at 10 µM;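 active = B-score, a plate-corrected calcium signal, over three deviations above library mean, with baseline fluorescence within five deviations of library mean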;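 also: RGS4 expression induced by doxycycline in cells with stable M3 receptor; B-score is computed from the integrated fluorescence ratio over baseline after carbachol; higher B-score means a larger calcium signal and so more RGS4 inhibition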
Target sequence (P49798 whole entry, looked up): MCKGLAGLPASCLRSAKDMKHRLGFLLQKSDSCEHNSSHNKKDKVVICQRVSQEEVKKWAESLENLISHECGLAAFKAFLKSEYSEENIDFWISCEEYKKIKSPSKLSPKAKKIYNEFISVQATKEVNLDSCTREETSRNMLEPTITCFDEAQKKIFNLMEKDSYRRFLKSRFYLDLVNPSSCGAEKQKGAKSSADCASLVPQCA
MrgX1 allo act = allosterically activates human MrgX1 receptor signaling. Q96LB2. 310,000 tested, 0.63% active. MrgX1-HEK293, Fluo-4 calcium flux, FDSS; stronger effect = higher value. B-score at 10 µM;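 active = plate-corrected calcium response at least 3 library SD above typical, normal starting fluorescence, not activating the receptor alone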;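 also: compound read alongside a low EC10 to EC30 dose of BAM8-22 agonist; peak minus trough fluorescence over baseline measured at the second addition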
MrgX1 antag conf = reconfirmed antagonist of human MrgX1 receptor signaling. 2,300 tested, 19% active. MrgX1-HEK293, BAM8-22 calcium flux, Fluo-4; stronger effect = lower value. shares compounds with MrgX1 antagonist. AID 602420. remaining BAM8-22 calcium response % of control (stronger effect = lower value), % at 10 µM;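 active = remaining agonist calcium response no higher than 100% minus 3 SD of agonist-only control wells, with starting fluorescence near control levels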;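 also: agonist BAM8-22 given at a near maximal EC90 to ECmax level; peak minus minimum fluorescence divided by baseline after agonist addition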
HEK293 Ca flux = counter-screen for MrgX1 antagonists: effect in parental HEK293 cells; shares compounds with MrgX1 antagonist; Fluo-4 calcium fluorescence, FDSS; fluorescence ratio F(max-min)/F0 at 10 µM; 4,000 tested, 2% active; AID 624111;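 active = duplicate-averaged calcium fluorescence ratio at least three times the standard deviation of buffer wells, a nonspecific response in parental cells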
HEK293 Ca counter = counter-screen for MrgX1 allosteric activators: effect in parental HEK293 cells; parental HEK293 calcium flux, Fluo-4 fluorescence ratio; stronger effect = higher value; 4,000 tested, 0.4% active; fluorescence ratio F(max-min)/F0 at 10 µM; shares compounds with MrgX1 antagonist;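 active = calcium fluorescence ratio, averaged over duplicates, at least 3 SD of the buffer-well ratio, meaning a nonspecific response in receptor-free cells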;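 also: untransfected parental HEK293 lacking MrgX1 used as counterscreen for MrgX1 allosteric activators; fluorescence change taken during the second addition on a kinetic imager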
HEK293 Ca cntr2 = activity in parental HEK293 cells lacking MrgX1 receptor; fluorescence ratio F(max-min)/F0 at 10 µM; 4,000 tested, 8.7% active; Fluo-4 calcium fluorescence (FDSS); stronger effect = higher value; shares compounds with MrgX1 antagonist;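 active = calcium fluorescence ratio at least three times the spread of buffer wells, meaning a non-specific response in parental cells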
Numbers without * were called inactive. A selection: hits, their analogues and other compounds. The true share with any hit is near 3.5%.

`CCC(C)NC(=O)C1c2ccccc2C(=O)N1Cc1ccccc1OC` (stereo not drawn) gave MrgX1 ag inactive, MrgX1 antagonist inactive, RGS4 pot inactive, RGS4 inh inactive and MrgX1 allo act inactive.
CNCCCOc1ccc2c(c1)CCC2 was read as MrgX1 ag inactive, MrgX1 antagonist -5*, RGS4 pot inactive, RGS4 inh inactive, MrgX1 allo act inactive, MrgX1 antag conf inactive, HEK293 Ca flux inactive, HEK293 Ca counter inactive and HEK293 Ca cntr2 inactive.
`CC1(C)CC(NC(=O)C23CCC(C)(C2Br)C3(C)C)CC(C)(C)N1` (stereo not drawn) gave MrgX1 ag inactive, MrgX1 antagonist inactive, RGS4 pot inactive, RGS4 inh inactive and MrgX1 allo act inactive.
For Cc1ccc(C(=O)NCC(=O)OC(C)C(=O)NC2CCCc3ccccc32)cc1 (stereo not drawn) the results were MrgX1 ag inactive, MrgX1 antagonist inactive, RGS4 pot inactive, RGS4 inh inactive and MrgX1 allo act inactive.
Cc1ccc(OCCNC(=O)c2ccc(NC(=O)CC3SC(N4CCCC4)=NC3=O)cc2)cc1 (stereo not drawn) was read as MrgX1 ag inactive, MrgX1 antagonist inactive, RGS4 pot inactive, RGS4 inh inactive and MrgX1 allo act inactive.
Screening Clc1ccccc1/C=C/C=N/Nc1nc(N2CCOCC2)nc(N2CCOCC2)n1 returned MrgX1 ag inactive, MrgX1 antagonist inactive, RGS4 pot inactive, RGS4 inh inactive and MrgX1 allo act inactive.
`O=S(=O)(NC1CCCCC1N1CCN(c2ccccc2F)CC1)c1ccc(Cl)cc1` (stereo not drawn) gave MrgX1 ag inactive, MrgX1 antagonist -9.6*, RGS4 pot inactive, RGS4 inh inactive, MrgX1 allo act inactive, MrgX1 antag conf inactive, HEK293 Ca flux inactive, HEK293 Ca counter inactive and HEK293 Ca cntr2 inactive.
Screening CCC(=O)Nc1ccc(NC(=S)NC(=O)Cc2ccccc2)cc1 returned MrgX1 ag inactive, MrgX1 antagonist inactive, RGS4 pot inactive, RGS4 inh inactive and MrgX1 allo act inactive.
`CC(C)(Oc1ccc(Cl)cc1)C(=O)NCC(c1ccco1)N1CCCCC1` (stereo not drawn) gave MrgX1 ag inactive, MrgX1 antagonist -4.8*, RGS4 pot inactive, RGS4 inh inactive, MrgX1 allo act inactive, MrgX1 antag conf inactive, HEK293 Ca flux inactive, HEK293 Ca counter inactive and HEK293 Ca cntr2 inactive.
CCC(=O)Nc1cc(C(F)(F)F)ccc1N1CCOCC1 was read as MrgX1 ag inactive, MrgX1 antagonist inactive, RGS4 pot inactive, RGS4 inh inactive and MrgX1 allo act inactive.
Screening COc1ccc(Cl)cc1NS(=O)(=O)N1CCOCC1 returned MrgX1 ag inactive, MrgX1 antagonist -6.2*, RGS4 pot inactive, RGS4 inh inactive, MrgX1 allo act inactive, MrgX1 antag conf inactive, HEK293 Ca flux inactive, HEK293 Ca counter inactive and HEK293 Ca cntr2 inactive.
Screening COc1ccccc1CNC(=O)COC(=O)C1CCN(c2ccc(C(F)(F)F)cn2)CC1 returned MrgX1 ag inactive, MrgX1 antagonist -7.6*, RGS4 pot inactive, RGS4 inh inactive, MrgX1 allo act inactive, MrgX1 antag conf inactive, HEK293 Ca flux inactive, HEK293 Ca counter inactive and HEK293 Ca cntr2 inactive.
For CN(C)CCCNS(=O)(=O)c1ccc(N2CCC(c3ccc(Cl)cc3)=N2)cc1 the results were MrgX1 ag inactive, MrgX1 antagonist -14*, RGS4 pot inactive, RGS4 inh inactive, MrgX1 allo act inactive, MrgX1 antag conf 60%*, HEK293 Ca flux inactive, HEK293 Ca counter inactive and HEK293 Ca cntr2 inactive.
For Cc1cccc(NC(=O)C2c3ccccc3Oc3ccccc32)n1 the results were MrgX1 ag inactive, MrgX1 antagonist inactive, RGS4 pot inactive, RGS4 inh inactive and MrgX1 allo act inactive.
For COc1cc(C=Nc2ccccc2C(=O)Nc2ccccc2)cc(OC)c1OC the results were MrgX1 ag inactive, MrgX1 antagonist -5.5*, RGS4 pot inactive, RGS4 inh inactive, MrgX1 allo act inactive, MrgX1 antag conf inactive, HEK293 Ca flux inactive, HEK293 Ca counter inactive and HEK293 Ca cntr2 inactive.
Screening CSc1cccc(NC(=O)C2CCCN(S(=O)(=O)c3ccc(F)cc3)C2)c1 (stereo not drawn) returned MrgX1 ag inactive, MrgX1 antagonist -6.5*, RGS4 pot inactive, RGS4 inh inactive, MrgX1 allo act inactive, MrgX1 antag conf 67%*, HEK293 Ca flux inactive, HEK293 Ca counter inactive and HEK293 Ca cntr2 inactive.
Screening COC(=O)C1=C(SC)N(c2ccccc2)C(c2ccccc2)CC1=O (stereo not drawn) returned MrgX1 ag inactive, MrgX1 antagonist inactive, RGS4 pot inactive, RGS4 inh inactive and MrgX1 allo act inactive.
Screening CCn1cnc2c1c(=O)n(CC(=O)OC(C)C(N)=O)c(=O)n2Cc1ccccc1 (stereo not drawn) returned MrgX1 ag inactive, MrgX1 antagonist inactive, RGS4 pot inactive, RGS4 inh inactive and MrgX1 allo act inactive.
For COc1ccc(S(=O)(=O)Nc2ccccc2)cc1 the results were MrgX1 ag inactive, MrgX1 antagonist inactive, RGS4 pot inactive, RGS4 inh inactive and MrgX1 allo act inactive.
O=C(c1cc(COc2c(F)cccc2F)on1)N1CCC(c2ccccc2Cl)C1 (stereo not drawn) was read as MrgX1 ag inactive, MrgX1 antagonist inactive, RGS4 pot inactive, RGS4 inh inactive and MrgX1 allo act inactive.
For COc1ccc(OC)c(NC(=O)Nc2cccc3ccccc23)c1 the results were MrgX1 ag inactive, MrgX1 antagonist -4.6*, RGS4 pot inactive, RGS4 inh inactive, MrgX1 allo act inactive, MrgX1 antag conf inactive, HEK293 Ca flux inactive, HEK293 Ca counter inactive and HEK293 Ca cntr2 inactive.
`Cc1ccc(N2C(=O)CC(Cc3ccc(Cl)cc3)C2=O)cc1` (stereo not drawn) gave MrgX1 ag inactive, MrgX1 antagonist inactive, RGS4 pot inactive, RGS4 inh inactive and MrgX1 allo act inactive.
Screening O=C1CCCN1CCC12CC3CC(CC(C3)C1)C2 returned MrgX1 ag inactive, MrgX1 antagonist -4.7*, RGS4 pot inactive, RGS4 inh inactive, MrgX1 allo act inactive, MrgX1 antag conf inactive, HEK293 Ca flux inactive, HEK293 Ca counter inactive and HEK293 Ca cntr2 inactive.
